Assay outcomes from PubChem BioAssay.
Compounds with a hit are over-represented: about 2.4% of the library has one in this group of screens.
Casp6 inh – human caspase-6 inhibitors, primary screen, biochemical, VEID-R110 fluorescence, single point, set 2; actives 0.53% (n = 350,000); P55212; inhibition, % at 12.5 µM; purified caspase-6, Z-VEID-R110 cleavage fluorescence;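 active means mean inhibition across replicates at least about 35%, with every replicate also reaching that limit, limit read from the data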;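 further: 0% = median of neutral control wells and 100% = no fluorescence left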
S100A4 inh HTS – inhibitors of S100A4-myosin IIA peptide binding, primary screen, biochemical, fluorescence polarization, TAMRA-MyoIIA peptide. AID 652163, 2013. inhibition, % at 10.7 µM. Protein S100-A4 (Homo sapiens), P26447. actives 0.14% (n = 360,000);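 active means mean inhibition of at least 70% across replicates, with every replicate also reaching that level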
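Assay system: human S100A4 monomer with TAMRA-labelled myosin IIA peptide / Buffer or medium: Calcium-containing HEPES buffer, pH 7.2 / Reagent: TAMRA-labelled myosin IIA heavy-chain peptide probe, 5 nM / Compound: one dose per compound / Timing: polarization read 5 min after assay mix addition, stable 5–60 min / Benchmarks: neutral control DMSO, positive control TFP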
ERAP1 inh – human ERAP1 aminopeptidase inhibitors, primary screen, biochemical, single point, plate reader; Endoplasmic reticulum aminopeptidase 1 (Homo sapiens), Q9NZ08; actives 0.15% (n = 340,000); inhibition, % at 10.7 µM; AID 652197, 2013; recombinant ERAP1, Leu-AMC fluorescence, 60 min;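 active means mean replicate inhibition of at least 30%, or all replicates individually reaching that 30% level; inactive means mean below 30% and not every replicate reaching it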;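 further: 0% = neutral control wells and 100% = L-leucinethiol positive control wells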
Target sequence (Q9NZ08 whole entry, looked up): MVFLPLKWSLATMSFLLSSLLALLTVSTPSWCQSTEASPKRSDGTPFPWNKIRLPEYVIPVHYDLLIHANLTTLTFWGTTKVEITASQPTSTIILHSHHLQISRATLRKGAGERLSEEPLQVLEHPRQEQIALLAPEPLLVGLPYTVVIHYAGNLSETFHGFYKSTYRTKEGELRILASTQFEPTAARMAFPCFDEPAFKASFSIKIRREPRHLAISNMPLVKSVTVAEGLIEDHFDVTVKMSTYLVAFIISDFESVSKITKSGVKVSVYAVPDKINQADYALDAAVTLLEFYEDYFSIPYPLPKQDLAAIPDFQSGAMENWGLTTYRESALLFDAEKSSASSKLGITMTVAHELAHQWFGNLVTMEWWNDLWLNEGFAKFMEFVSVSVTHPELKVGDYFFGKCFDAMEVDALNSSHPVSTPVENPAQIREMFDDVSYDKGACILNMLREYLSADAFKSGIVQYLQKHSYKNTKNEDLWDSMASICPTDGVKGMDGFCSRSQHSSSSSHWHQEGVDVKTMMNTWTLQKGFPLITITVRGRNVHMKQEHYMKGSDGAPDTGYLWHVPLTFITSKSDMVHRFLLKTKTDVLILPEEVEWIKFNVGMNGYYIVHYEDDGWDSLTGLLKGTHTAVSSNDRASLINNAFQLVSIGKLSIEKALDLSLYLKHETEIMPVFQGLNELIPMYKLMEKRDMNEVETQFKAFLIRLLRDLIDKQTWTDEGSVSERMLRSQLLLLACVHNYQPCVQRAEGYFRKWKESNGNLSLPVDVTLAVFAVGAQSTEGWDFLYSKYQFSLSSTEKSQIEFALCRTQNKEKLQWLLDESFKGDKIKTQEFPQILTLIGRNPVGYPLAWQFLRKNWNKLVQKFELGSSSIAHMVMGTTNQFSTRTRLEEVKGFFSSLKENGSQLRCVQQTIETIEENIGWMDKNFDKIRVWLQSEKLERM
ARNT TACC3 PPI – disruptors of ARNT/TACC3 protein interaction, primary screen, biochemical, AlphaScreen, single concentration. inhibition, % at 9.99 µM. actives 0.66% (n = 390,000). AlphaScreen His-ARNT PAS-B/GST-TACC3 binding, luminescence; TACC3 fragment carries E629A point mutation. AID 623870, 2012;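 active means mean inhibition of replicates at least 50% and at least half of replicates each reaching 50%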;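 further: 0% = complete ARNT plus TACC3 wells and 100% = ARNT alone without TACC3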
PGC1a acetyl inh – inhibitors of PGC1a acetylation signal, primary screen, cell-based, U2OS, AlphaScreen, inhibitor mode; AlphaScreen anti-acetyl-lysine; with virally co-expressed GCN5 acetyltransferase; inhibition, % at 15.6 µM; AID 651687, 2012; actives 0.17% (n = 350,000);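 active means every replicate shows inhibition of at least 40%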;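 further: 0% = neutral control wells and 100% = positive control wells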
rRNA inh HTS – reduced GFP signal of wild-type E. coli, primary screen, bacterial rRNA inhibitor project, GFP/RFP fluorescence, OD600, single point | E. coli WT GFP vs humanized-ribosome RFP mutants, 24 h; active compounds read low; DMSO median 0, no signal -100 | GFP signal change (wild-type ribosome), % (concentration not given with the values) | actives 1.6% (n = 350,000);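 active means significant combined selectivity score with lowered wild-type GFP, culture density cut under 30%, mutant RFP and density less affected; inactive means any of these conditions unmet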
An asterisk follows results filed as active; . = not tested or not shown; + = active, no number; ! = not confirmed by another sample.

SMILES | Casp6 inh | S100A4 inh HTS | ERAP1 inh | ARNT TACC3 PPI | PGC1a acetyl inh | rRNA inh HTS
NNC(=O)c1c[nH]c2ccc(OCc3ccccc3)cc12 | -3 | -22 | . | -5 | 4 | -27*
Cc1ccc(Sc2ccc(S(=O)(=O)Nc3ccc(CC(=O)O)cc3)cc2)cc1C | 41* | -6 | 7 | -8 | 0 | -18
C/C(=N/NC(N)=S)c1cc2ccc(O)cc2oc1=O | 42* | -9 | -112 | 39* | 4 | 14
Cc1cc(N(C)N)nc(NC(=O)NS(=O)(=O)c2ccccc2Cl)n1 | -2 | -6 | 1 | 59* | . | 9
Cc1nc(SCC(=O)NCCc2ccc(Cl)cc2)nc(C)c1C | -2 | 1 | -1 | 12 | -32 | -28*
Cc1cc(C)cc(C(=O)OCC(=O)NCc2ccco2)c1 | 51* | 0 | -12 | -2 | 3 | .
C[C@H](CO)N1C[C@H](C)[C@@H](CN(C)C(=O)Nc2ccc(F)cc2)OCCCC[C@H](C)Oc2ccc(NS(=O)(=O)c3cccs3)cc2C1=O | 0 | -32 | -4 | -11 | 0 | 0
COc1ccc(NC(=O)Cc2ccc(C)c(C)c2)cc1S(=O)(=O)N1CCCCC1 | -3 | 1 | 0 | -4 | . | -29*
O=c1cc(-c2ccccc2)oc2cc(O)c(O)c(O)c12 | 44* | 2 | 9 | 18 | 16 | .
COc1ccc(C(=O)C2CCCN(Cc3ccc4nonc4c3)C2)cc1OC (stereo unspecified) | 3 | 2 | -5 | 2 | -9 | -6
CCCN1[C@H](C(=O)NC2CCC2)[C@@H](CO)[C@@H]2Cn3c(ccc(-c4ccccc4F)c3=O)[C@@H]21 | 0 | 6 | 0 | -8 | . | -7
Cc1ccc(-c2cc(C(=O)N/N=C/c3cccnc3)c3ccccc3n2)cc1C | 1 | -1 | -4 | . | 0 | 8
O=C(O)C[C@H]1CC[C@@H]2[C@H](COC[C@@H](O)CN2S(=O)(=O)c2ccc(Oc3ccccc3)cc2)O1 | 10 | -1 | 0 | -5 | 4 | 2
CC(Oc1ccccc1)C(=O)NC1CCCCCCC1 (stereo unspecified) | 1 | -9 | 0 | -8 | . | 3
O=C(Cc1ccccn1)NCC[C@H]1CC[C@@H](NC(=O)Nc2ccc(F)cc2)[C@@H](CO)O1 | -4 | -7 | -3 | 7 | 1 | 3
Cc1ccc(/C(N)=N/OC(=O)c2cccc(F)c2)cc1 | . | . | . | -5 | 0 | .
O=C1/C(=C\c2cccc(O)c2)SC(=S)N1Cc1ccccc1 | -2 | -1 | 2 | 10 | 8 | -20*
O=C(C[C@H]1C=C[C@H](NC(=O)c2cccnc2)[C@@H](CO)O1)NCc1ccc(Cl)c(Cl)c1 | -3 | 1 | -1 | 5 | 2 | -3
O=C(Nc1ccc(N2CCCC2)cc1)C(Cl)c1ccccc1 (stereo unspecified) | . | . | . | + | 11 | .
O=C(CCCCCCCC(=O)c1ccccc1)c1ccccc1 | 3 | -1 | -3 | . | . | 4
CCCC(=O)Nc1ccc2c(c1)C(=O)N(C)C[C@H](OC)[C@H](C)CN(Cc1ccccc1)[C@@H](C)CO2 | -5 | 98* | -4 | -9 | -3 | -1
O=C1NC(Cc2ccc(O)cc2)c2nc3ccc(Br)cc3c(=O)n2-c2ncccc21 (stereo unspecified) | 40* | 1 | 1 | . | 0 | -21*
COc1cc(Cl)c(S(=O)(=O)N2CCCC2)cc1Cl | . | 3 | 0 | -16 | . | -12
CCN1CCN(Cc2ccc(C(=O)Nc3ccc(C)c(NCc4cnc(NC(=O)OC)cn4)c3)cc2C(F)(F)F)CC1 | -31 | 0 | -3 | 5 | -33 | -17*!
Cc1ccc(NC(=O)CCl)cc1S(=O)(=O)N1CCCCCC1 | 9 | -9 | -1 | -1 | -14 | -16*
SMILES | Casp6 inh | S100A4 inh HTS | ERAP1 inh | ARNT TACC3 PPI | PGC1a acetyl inh | rRNA inh HTS
Cc1c(C(=O)N(Cc2ccccc2)C2CCS(=O)(=O)C2)oc2ccccc12 (stereo unspecified) | 0 | 3 | 6 | 0 | 16 | 1
CS(=O)(=O)N(CCc1ccccc1)CC(=O)NCc1ccncc1 | -2 | -2 | -1 | 2 | -14 | 19
NS(=O)(=O)c1ccc(N/C=C\C(=O)c2cccc3ccccc23)cc1 | . | . | . | -3 | . | .
Cc1ccc(NC(=O)COC(=O)c2ccccc2Cl)cc1S(=O)(=O)N(C)C | . | 2 | -3 | 3 | 18 | -34*
N#Cc1cccc(C#N)c1NCC1CCCO1 (stereo unspecified) | 2 | 0 | 5 | -6 | 43* | 2
COc1ccc(C(=O)Oc2c(CN3CCOCC3)cc(Cl)c3cccnc23)cc1 | . | . | . | 65* | 2 | .
CO[C@H]1CN(C)C(=O)c2cc(NC(=O)NC3CCCCC3)ccc2OC[C@@H](C)N(C(C)=O)C[C@@H]1C | . | . | . | . | 6 | 2
COc1ccccc1NC(=O)CNC(c1ccccc1)c1ccccc1 | 2 | 4 | -3 | . | . | -8
CN(C)C(=O)C[C@@H]1C=C[C@@H](NC(=O)C2CC2)[C@H](CO)O1 | 0 | -6 | -1 | 0 | -27 | 0
CCOc1ccc(N2CC(C(=O)NNC(=O)c3ccc(Br)cc3)CC2=O)cc1 (stereo unspecified) | -1 | 73* | -2 | -12 | -3 | 12
CN(C)S(=O)(=O)c1ccc(C(=O)NCC[N+]2(C)CCCCCC2)o1 | -8 | 0 | 41* | -3 | -1 | 8
O=C(O)c1cccc(CN2C(=O)S/C(=C/c3ccccc3[N+](=O)[O-])C2=O)c1 | 21 | 1 | 3 | 8 | 1 | -22*
C[C@@H]1CN([C@H](C)CO)C(=O)c2cc(NC(=O)c3ccncc3)ccc2O[C@@H](C)CCCCO[C@H]1CN(C)C(=O)c1ccccc1 | . | . | . | . | -1 | -2
Cc1n[nH]c(=S)n(NC(=O)CC(=O)Nn2c(=S)[nH]nc(C)c2=O)c1=O | -6 | -1 | 0 | 67* | 8 | -3
Cn1c(=O)c(C#N)c(-c2ccc(F)cc2)c2cc(C(=O)c3cc(Cl)cc(Cl)c3O)cnc21 | -2 | -7 | 2 | 2 | 4 | -28*
CCOC(=O)C1(CC2CCCCO2)CCN(C(=O)Nc2ccc(C(=O)OC)cc2)CC1 (stereo unspecified) | -1 | -14 | 1 | 1 | 5 | -19*
O=C1C(=Cc2cccs2)Oc2ccccc21 | -1 | -4 | 1 | -4 | -20 | -19*
O=C(C[C@H]1C[C@H]2c3cc(NC(=O)C4CCC4)ccc3O[C@H]2[C@@H](CO)O1)NC1CCCCC1 | . | . | . | . | 5 | 1
